ChEMBL document CHEMBL2346608, “New annelated thieno[2,3-e][1,2,3]triazolo[1,5-a]pyrimidines, with potent anticancer activity, designed through VLAK protocol” (2013)

Columns and labels:
Assay type in all cases: functional
[1] = system: SK-OV-3; assay: Antiproliferative activity against human SKOV3 cells after 48 hrs by sulforhodamine B assay; settings: SK-OV-3, 48 h
How it was run: (§1)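 Cells grown in RPMI 1640 with 5% FBS and 2 mM L-glutamine, plated at 5000–40,000 cells/well and preincubated 24 h at 37 °C, 5% CO2. Five drug concentrations (10-fold or ½-log dilutions from DMSO stocks) applied for 48 h. TCA-fixed (final 10% adherent, 16% suspension), SRB-stained, A515 read. Growth versus time-zero and control wells gave GI50, TGI, LC50.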

[2] = system: OVCAR-8; assay: Antiproliferative activity against human OVCAR8 cells after 48 hrs by sulforhodamine B assay; settings: OVCAR-8, 48 h; how it was run: as §1
[3] = system: NCI-H522; assay: Antiproliferative activity against human NCI-H522 cells after 48 hrs by sulforhodamine B assay; settings: NCI-H522, 48 h; how it was run: as §1
[4] = system: NCI-H23; assay: Antiproliferative activity against human NCI-H23 cells after 48 hrs by sulforhodamine B assay; settings: NCI-H23, 48 h; how it was run: as §1
[5] = system: NCI-H226; assay: Antiproliferative activity against human NCI-H226 cells after 48 hrs by sulforhodamine B assay; settings: NCI-H226, 48 h; how it was run: as §1
[6] = system: HOP-92; assay: Antiproliferative activity against human HOP92 cells after 48 hrs by sulforhodamine B assay; settings: HOP-92, 48 h; how it was run: as §1
[7] = system: HOP-62; assay: Antiproliferative activity against human HOP62 cells after 48 hrs by sulforhodamine B assay; settings: HOP-62, 48 h; how it was run: as §1
[8] = system: UACC-62; assay: Antiproliferative activity against human UACC62 cells after 48 hrs by sulforhodamine B assay; settings: UACC-62, 48 h
How it was run: (§2)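 Cells in RPMI 1640 with 5% FBS and 2 mM L-glutamine were seeded at 5000–40,000/well according to doubling time and preincubated 24 h at 37 °C in 5% CO2. Time-zero plates were TCA-fixed when drug was added. Five 10-fold or ½-log dilutions from DMSO stocks were added for 48 h. After SRB staining, A515 was read and GI50 derived from [(Ti−Tz)/(C−Tz)]×100 = 50.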

[9] = system: MDA-MB-435; assay: Antiproliferative activity against human MDA-MB-435 cells after 48 hrs by sulforhodamine B assay; settings: MDA-MB-435, 48 h; how it was run: as §1
[10] = system: M14; assay: Antiproliferative activity against human M14 cells after 48 hrs by sulforhodamine B assay; settings: M14, 48 h; how it was run: as §1
[11] = system: K562; assay: Antiproliferative activity against human K562 cells after 48 hrs by sulforhodamine B assay; settings: K562, 48 h; how it was run: as §1
[12] = system: HL-60; assay: Antiproliferative activity against human HL60 (TB) cells after 48 hrs by sulforhodamine B assay; settings: HL-60, 48 h
How it was run: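 NCI 60-cell panel protocol: cells in RPMI 1640 with 5% FBS and 2 mM L-glutamine, plated 24 h at 37 °C/5% CO2 before dosing. Compounds dissolved in DMSO and tested at five concentrations (10-fold or ½ log serial dilutions) for 48 h. Suspension cells fixed with 80% TCA (final 16%), SRB stained, absorbance at 515 nm. GI50 derived from time-zero-corrected growth.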

[13] = system: CCRF-CEM; assay: Antiproliferative activity against human CCRF-CEM cells after 48 hrs by sulforhodamine B assay; how it was run: as §1
[14] = system: KM12; assay: Antiproliferative activity against human KM12 cells after 48 hrs by sulforhodamine B assay; settings: KM12, 48 h; how it was run: as §1
[15] = Antiproliferative activity against human HCC2998 cells after 48 hrs by sulforhodamine B assay; settings: HCC 2998, 48 h; how it was run: as §1
[16] = system: COLO 205; assay: Antiproliferative activity against human COLO205 cells after 48 hrs by sulforhodamine B assay; settings: COLO 205, 48 h; how it was run: as §1
[17] = system: SF-539; assay: Antiproliferative activity against human SF539 cells after 48 hrs by sulforhodamine B assay; settings: SF-539, 48 h; how it was run: as §1
[18] = system: SNB-19; assay: Antiproliferative activity against human SNB19 cells after 48 hrs by sulforhodamine B assay; settings: SNB-19, 48 h; how it was run: as §1
[19] = system: SF-295; assay: Antiproliferative activity against human SF295 cells after 48 hrs by sulforhodamine B assay; settings: SF-295, 48 h; how it was run: as §1
[20] = system: MDA-MB-231; assay: Antiproliferative activity against human MDA-MB-231 cells after 48 hrs by sulforhodamine B assay; settings: MDA-MB-231, 48 h; how it was run: as §1
[21] = Antiproliferative activity against human Hs 578T cells after 48 hrs by sulforhodamine B assay; how it was run: as §1
[22] = system: TK-10; assay: Antiproliferative activity against human TK10 cells after 48 hrs by sulforhodamine B assay; settings: TK-10, 48 h; how it was run: as §2
[23] = system: UO-31; assay: Antiproliferative activity against human UO31 cells after 48 hrs by sulforhodamine B assay; settings: UO-31, 48 h; how it was run: as §2
[24] = system: SN12C; assay: Antiproliferative activity against human SN12C cells after 48 hrs by sulforhodamine B assay; how it was run: as §1
[25] = system: RXF 393; assay: Antiproliferative activity against human RXF393 cells after 48 hrs by sulforhodamine B assay; settings: RXF 393, 48 h; how it was run: as §1
[26] = system: A498; assay: Antiproliferative activity against human A498 cells after 48 hrs by sulforhodamine B assay; settings: A498, 48 h; how it was run: as §1
[27] = system: PC-3; assay: Antiproliferative activity against human PC3 cells after 48 hrs by sulforhodamine B assay; settings: PC-3, 48 h; how it was run: as §1
[28] = read-out: pLC50 (the source's name) (converted)

For `CN1CCN(CCCn2c(=O)c3sc4ncccc4c3n3nnc(-c4ccccc4)c23)CC1`, which GI50 [1] is on record?
The GI50 was 8.91 µM.

And the LC50 [1]?
Its LC50 is 28.2 µM.

What about the TGI ([1]; read-out: pTGI (converted)) of the same compound?
The TGI was 15.8 µM.

And the GI50 [2]?
Its GI50 is 7.76 µM.

What about the LC50 [2] of the same compound?
Its LC50 is 30.2 µM.

And the TGI ([2]; read-out: pTGI (converted))?
The TGI was 15.5 µM.

And the GI50 [3]?
The GI50 was 7.24 µM.

What about the LC50 [3] of the same compound?
Its LC50 is 28.8 µM.

And the TGI ([3]; read-out: pTGI (converted))?
Its TGI is 14.5 µM.

What about the GI50 [4] of the same compound?
Its GI50 is 8.13 µM.

What about the LC50 [4] of the same compound?
The LC50 was 28.8 µM.

And the TGI ([4]; read-out: pTGI (converted))?
The TGI was 15.5 µM.

And the GI50 [5]?
The GI50 was 7.41 µM.

What about the LC50 [5] of the same compound?
The LC50 was 31.6 µM.

What about the TGI ([5]; read-out: pTGI (converted)) of the same compound?
Its TGI is 15.1 µM.

And the GI50 [6]?
The GI50 was 5.75 µM.

And the CC50 [6, 28]?
The CC50 was 28.8 µM.

What about the TGI ([6]; read-out: pTGI (converted)) of the same compound?
Its TGI is 12.9 µM.

And the GI50 [7]?
The GI50 was 8.13 µM.

What about the LC50 [7] of the same compound?
Its LC50 is 28.8 µM.

And the TGI ([7]; read-out: pTGI (converted))?
Its TGI is 15.5 µM.

And the GI50 [8]?
The GI50 was 8.91 µM.

What about the LC50 (concentration killing 50% of cells) [8] of the same compound?
The LC50 (concentration killing 50% of cells) was 29.5 µM.

What about the TGI ([8]; read-out: pTGI (converted)) of the same compound?
Its TGI is 16.2 µM.

What about the GI50 [9] of the same compound?
The GI50 was 1.17 µM.

What about the LC50 [9] of the same compound?
The LC50 was 13.2 µM.

What about the TGI ([9]; read-out: pTGI (converted)) of the same compound?
Its TGI is 3.02 µM.

And the GI50 [10]?
The GI50 was 2.14 µM.

What about the LC50 [10] of the same compound?
Its LC50 is 20.9 µM.

And the TGI ([10]; read-out: pTGI (converted))?
The TGI was 7.41 µM.

And the GI50 [11]?
Its GI50 is 0.871 µM.

And the LC50 (concentration killing 50% of cells) [11]?
The LC50 (concentration killing 50% of cells) was 4.79 µM.

And the TGI ([11]; read-out: pTGI (converted))?
The TGI was 2.04 µM.

What about the GI50 [12] of the same compound?
Its GI50 is 0.794 µM.

What about the CC50 [12, 28] of the same compound?
The CC50 was 3.8 µM.

What about the TGI ([12]; read-out: pTGI (converted)) of the same compound?
The TGI was 1.74 µM.

And the GI50 [13]?
Its GI50 is 1.55 µM.

What about the LC50 [13] of the same compound?
Its LC50 is 24.5 µM.

What about the TGI ([13]; read-out: pTGI (converted)) of the same compound?
The TGI was 5.25 µM.

And the GI50 [14]?
The GI50 was 4.27 µM.

And the LC50 [14]?
The LC50 was 24.5 µM.

And the TGI ([14]; read-out: pTGI (converted))?
The TGI was 10.7 µM.

And the GI50 [15]?
Its GI50 is 6.76 µM.

And the LC50 [15]?
The LC50 was 26.3 µM.

What about the TGI ([15]; read-out: pTGI (converted)) of the same compound?
Its TGI is 13.5 µM.

What about the GI50 [16] of the same compound?
Its GI50 is 7.41 µM.

And the LC50 [16]?
Its LC50 is 28.8 µM.

What about the TGI ([16]; read-out: pTGI (converted)) of the same compound?
Its TGI is 14.5 µM.

What about the GI50 [17] of the same compound?
The GI50 was 5.75 µM.

What about the LC50 [17] of the same compound?
Its LC50 is 30.9 µM.

And the TGI ([17]; read-out: pTGI (converted))?
The TGI was 13.5 µM.

And the GI50 [18]?
The GI50 was 8.32 µM.

And the LC50 [18]?
The LC50 was 29.5 µM.

What about the TGI ([18]; read-out: pTGI (converted)) of the same compound?
Its TGI is 15.8 µM.

What about the GI50 [19] of the same compound?
Its GI50 is 5.62 µM.

And the LC50 [19]?
The LC50 was 26.9 µM.

What about the TGI ([19]; read-out: pTGI (converted)) of the same compound?
Its TGI is 12.3 µM.

What about the GI50 [20] of the same compound?
The GI50 was 6.92 µM.

What about the LC50 [20] of the same compound?
The LC50 was 26.9 µM.

What about the TGI ([20]; read-out: pTGI (converted)) of the same compound?
The TGI was 13.5 µM.

And the GI50 [21]?
Its GI50 is 6.46 µM.

What about the LC50 [21] of the same compound?
Its LC50 is 39.8 µM.

What about the TGI ([21]; read-out: pTGI (converted)) of the same compound?
Its TGI is 16.2 µM.

What about the GI50 [22] of the same compound?
The GI50 was 6.92 µM.

And the LC50 [22]?
The LC50 was 26.9 µM.

And the TGI ([22]; read-out: pTGI (converted))?
The TGI was 13.5 µM.

What about the GI50 [23] of the same compound?
The GI50 was 5.13 µM.

What about the LC50 [23] of the same compound?
The LC50 was 28.2 µM.

What about the TGI ([23]; read-out: pTGI (converted)) of the same compound?
The TGI was 12 µM.

And the GI50 [24]?
Its GI50 is 7.24 µM.

What about the LC50 [24] of the same compound?
The LC50 was 28.2 µM.

What about the TGI ([24]; read-out: pTGI (converted)) of the same compound?
The TGI was 14.1 µM.

And the GI50 [25]?
The GI50 was 6.31 µM.

And the LC50 [25]?
Its LC50 is 28.2 µM.

And the TGI ([25]; read-out: pTGI (converted))?
Its TGI is 13.5 µM.

What about the GI50 [26] of the same compound?
The GI50 was 0.158 µM.

And the LC50 [26]?
The LC50 was 21.9 µM.

What about the TGI ([26]; read-out: pTGI (converted)) of the same compound?
The TGI was 9.33 µM.

What about the GI50 [27] of the same compound?
The GI50 was 6.31 µM.

And the LC50 [27]?
Its LC50 is 28.8 µM.

What about the TGI ([27]; read-out: pTGI (converted)) of the same compound?
The TGI was 13.5 µM.
